Experimental findings from ChEMBL document CHEMBL1124012, “Synthesis of sulfur-containing analogues of bestatin. Inhibition of aminopeptidases by alpha-thiolbestatin analogues” (J Med Chem, 1988) are described below.

One assay addresses Cytosol aminopeptidase (Homo sapiens, UniProt P28838). Description: Inhibitory activity against Leucine aminopeptidase. Set-up: species or system Streptomyces olivoreticuli. The method in brief:
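Cytosolic leucine aminopeptidase, converted to Zn/Mg form by 4 h at 37 °C in 10 mM HEPES pH 8.0 with 5 mM MgSO4 and 1 M KCl. Assayed at 25 °C in 0.1 M Tris pH 8.5 with 5 mM MgCl2, enzyme 5 nM (1 nM for very tight binders).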

In another assay the target is T1, Aminopeptidase N (Sus scrofa, UniProt P15145).
T1 sequence (P15145 whole entry): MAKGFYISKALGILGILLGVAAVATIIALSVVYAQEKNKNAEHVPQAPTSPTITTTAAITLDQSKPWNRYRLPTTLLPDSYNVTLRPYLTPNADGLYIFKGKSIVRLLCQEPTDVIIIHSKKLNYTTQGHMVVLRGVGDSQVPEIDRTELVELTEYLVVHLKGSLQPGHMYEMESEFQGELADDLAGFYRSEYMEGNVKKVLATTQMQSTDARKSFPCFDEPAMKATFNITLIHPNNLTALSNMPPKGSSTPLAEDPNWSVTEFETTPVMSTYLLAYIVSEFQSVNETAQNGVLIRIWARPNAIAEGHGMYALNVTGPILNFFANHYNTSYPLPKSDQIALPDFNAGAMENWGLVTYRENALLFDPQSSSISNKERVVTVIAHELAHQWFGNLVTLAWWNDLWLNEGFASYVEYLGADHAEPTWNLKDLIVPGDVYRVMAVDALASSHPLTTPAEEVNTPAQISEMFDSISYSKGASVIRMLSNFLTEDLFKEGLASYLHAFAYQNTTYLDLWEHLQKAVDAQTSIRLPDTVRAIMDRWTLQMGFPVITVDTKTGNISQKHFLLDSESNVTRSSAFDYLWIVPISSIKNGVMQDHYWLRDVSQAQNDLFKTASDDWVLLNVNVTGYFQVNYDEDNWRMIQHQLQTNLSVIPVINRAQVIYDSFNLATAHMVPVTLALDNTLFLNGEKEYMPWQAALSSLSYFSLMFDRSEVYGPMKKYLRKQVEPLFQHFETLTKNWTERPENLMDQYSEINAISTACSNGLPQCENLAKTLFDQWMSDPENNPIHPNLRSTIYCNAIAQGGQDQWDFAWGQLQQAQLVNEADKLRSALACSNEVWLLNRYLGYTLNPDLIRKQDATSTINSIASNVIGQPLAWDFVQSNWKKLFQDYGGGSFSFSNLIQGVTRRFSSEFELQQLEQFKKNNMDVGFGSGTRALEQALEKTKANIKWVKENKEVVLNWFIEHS
Description: Inhibitory activity against Aminopeptidase M.

The target in a further assay is T2, Aminopeptidase B (Rattus norvegicus, UniProt O09175).
T2 sequence (O09175 whole entry): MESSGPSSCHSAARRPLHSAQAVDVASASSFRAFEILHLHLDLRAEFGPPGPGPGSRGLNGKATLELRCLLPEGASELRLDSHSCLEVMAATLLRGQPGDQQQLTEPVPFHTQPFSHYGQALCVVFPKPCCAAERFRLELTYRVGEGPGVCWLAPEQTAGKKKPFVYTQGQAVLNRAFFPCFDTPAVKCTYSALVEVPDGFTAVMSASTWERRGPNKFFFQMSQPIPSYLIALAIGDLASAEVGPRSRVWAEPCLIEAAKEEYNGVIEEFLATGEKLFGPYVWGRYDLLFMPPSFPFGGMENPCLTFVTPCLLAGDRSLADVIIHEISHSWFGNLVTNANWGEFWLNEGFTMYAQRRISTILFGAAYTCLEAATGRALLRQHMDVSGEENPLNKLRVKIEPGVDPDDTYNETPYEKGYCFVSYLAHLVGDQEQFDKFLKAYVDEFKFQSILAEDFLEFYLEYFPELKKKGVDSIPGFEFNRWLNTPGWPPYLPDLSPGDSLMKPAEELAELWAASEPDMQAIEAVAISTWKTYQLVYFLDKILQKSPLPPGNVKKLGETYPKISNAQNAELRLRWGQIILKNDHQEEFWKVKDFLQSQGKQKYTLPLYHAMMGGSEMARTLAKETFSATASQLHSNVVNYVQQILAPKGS
Description: Inhibitory activity against aminopeptidase B. The method in brief:
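Aminopeptidase B at an estimated 4.6 nM, diluted 10-fold for tight binders, in 0.1 M PIPES pH 7.0 with 0.2 M NaCl and 1 mM DTT, 25 °C. Substrate was L-arginine p-nitroanilide, used near Km, with hydrolysis read at 405 nm. Where slow binding appeared, enzyme and inhibitor were preincubated 10–20 min before substrate was added.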

Cytosol aminopeptidase, sequence (P28838 whole entry): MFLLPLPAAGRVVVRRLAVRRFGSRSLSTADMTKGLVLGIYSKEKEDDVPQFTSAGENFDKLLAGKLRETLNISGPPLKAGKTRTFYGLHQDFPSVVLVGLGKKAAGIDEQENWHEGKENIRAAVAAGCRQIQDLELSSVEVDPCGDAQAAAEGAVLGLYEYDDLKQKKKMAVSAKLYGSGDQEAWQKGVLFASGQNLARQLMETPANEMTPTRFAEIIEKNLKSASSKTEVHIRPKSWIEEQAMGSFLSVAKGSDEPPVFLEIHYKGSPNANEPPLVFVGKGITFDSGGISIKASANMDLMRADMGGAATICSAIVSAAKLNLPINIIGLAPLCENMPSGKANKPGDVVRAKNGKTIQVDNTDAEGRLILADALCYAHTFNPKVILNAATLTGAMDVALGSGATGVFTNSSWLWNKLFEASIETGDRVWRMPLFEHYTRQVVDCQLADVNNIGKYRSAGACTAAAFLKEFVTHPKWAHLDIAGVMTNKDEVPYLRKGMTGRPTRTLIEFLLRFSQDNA

On to `COC(=O)C(S)[C@H](N)Cc1ccccc1` (some centres undefined), for which the Ki at Cytosol aminopeptidase came out at 300 µM; on Aminopeptidase N, 307 µM; at Aminopeptidase B, 159 µM.
In the case of `CC(C)C[C@H](/N=C(\S)[C@@H](O)[C@H](N)Cc1ccccc1)C(=O)O`, the inhibition constant Ki worked out at 0.33 µM on Cytosol aminopeptidase, 40.3 µM at Aminopeptidase N and 2.4 µM on Aminopeptidase B.
For `CC(C)CCNC(=O)[C@@H](S)[C@H](N)Cc1ccccc1`, the Ki was found to be 16.7 µM on Cytosol aminopeptidase, 4.9 µM on Aminopeptidase N and 4 µM on Aminopeptidase B.
For the molecule `CC(C)C[C@@H](N)CO`, the Ki on Cytosol aminopeptidase, on Aminopeptidase N and at Aminopeptidase B was more than 1000 µM in each case.
As for `CC(C)C[C@H](NC(=O)[C@@H](S)[C@H](N)Cc1ccccc1)C(=O)O` [listing 1 of 2 here], the Ki on Cytosol aminopeptidase was found to be 0.55 µM; at Aminopeptidase N, 4.4 µM; at Aminopeptidase B it was 0.0046 µM.
Take `CC(C)C[C@H](NC(=O)[C@@H](O)[C@H](N)Cc1ccccc1)C(=O)O` [UBENIMEX]: the Ki at Aminopeptidase B was 0.06 µM. This lies in the double-digit nanomolar range.
As for `NCCCC[C@@H](N)CO`, on Aminopeptidase B, the Ki turned out to be 100 µM.
In the case of `CC(C)C[C@@H](N)CS`, the Ki on Cytosol aminopeptidase is 450 µM; on Aminopeptidase N, 0.02 µM; at Aminopeptidase B, 0.13 µM.
On to `COC(=O)C(O)[C@H](N)Cc1ccccc1` (some centres undefined), for which the Ki at Cytosol aminopeptidase is 33 µM; on Aminopeptidase N, 1000 µM; on Aminopeptidase B, more than 1000 µM.
On to `NCCCC[C@@H](N)CS`, for which the results for the Ki at Cytosol aminopeptidase, on Aminopeptidase N and on Aminopeptidase B were more than 1000 µM, 0.11 µM and 0.00091 µM, respectively.
For `CC(C)C[C@H](N)C(C)S` (some centres undefined), in that order: more than 500 µM, 6 µM and 7 µM.
For `CC(C)CC/N=C(\S)[C@@H](O)[C@H](N)Cc1ccccc1`, the inhibitory constant (Ki) at Cytosol aminopeptidase was 4.4 µM; at Aminopeptidase N it was 703 µM; at Aminopeptidase B, more than 1000 µM.
On the same counts, the results for `CC(C)C[C@H](NC(=O)[C@@H](S)[C@H](N)Cc1ccccc1)C(=O)O` [listing 2 of 2 here] are 1 µM, 9.1 µM and 0.0064 µM.
On to `CC(C)C[C@H](N)C(C)O` (some centres undefined), for which the values for the inhibition constant Ki at Cytosol aminopeptidase, on Aminopeptidase N and on Aminopeptidase B were 507 µM, 355 µM and more than 200 µM, respectively.
`CC(C)CCNC(=O)[C@@H](O)[C@H](N)Cc1ccccc1`: the Ki amounted to 0.51 µM on Cytosol aminopeptidase, 20 µM on Aminopeptidase N and 39 µM at Aminopeptidase B.
As to `CC(C)CCNC(=O)[C@H](S)[C@@H](N)Cc1ccccc1`, the values for the Ki on Cytosol aminopeptidase, on Aminopeptidase N and at Aminopeptidase B were 26 µM, 32 µM and 35.7 µM, respectively.
